Measurements reported in ChEMBL document CHEMBL4765370, “Design, synthesis, and biological evaluation of aryl piperazines with potential as antidiabetic agents via the stimulation of glucose uptake and inhibition of NADH:ubiquinone oxidoreductase” (Eur J Med Chem, 2020).

Columns and labels:
[1] = system: C2C12; assay: Induction of glucose uptake in mouse C2C12 cells assessed as [3H]2-deoxyglucose uptake preincubated for 16 hrs followed by followed by [3H]2-deoxyglucose addition and measured after 10 mins by liquid scintillation counting method; format: functional
Summary of the method: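 C2C12 mouse myoblasts were grown in high-glucose DMEM with 10% FBS. At 80% confluence they were differentiated into myotubes with 2% horse serum. Myotubes were exposed to compound (10 µM) for 16 h in medium with 0.1% horse serum, then washed with KRB pH 7.4 and given 1 µCi/mL [3H]-2-deoxyglucose for 10 min at 37 °C. After ice-cold washes and 0.1% SDS lysis, scintillation counts were normalised to BCA protein. Results are fold change vs DMSO, mean ± SEM, one-way ANOVA.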

[2] = Inhibition of NADH:ubiquinone oxidoreductase in rat liver mitochondria incubated for 3 mins
[3] = Apparent permeability in MDCK-MDR1 cells at 10 uM after 30 mins by LC-MS/MS analysis; format: ADME, cell-based, Canis lupus familiaris; conditions: dog
Summary of the method: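 Test article was taken from a 10 mM DMSO stock and diluted in DMEM to a final 10 µM donor solution, with 10 µM propranolol as internal standard. It was applied to hMDR1-MDCK monolayers on filters. Transfer to the receiver compartment was measured over 30 min in both directions, apical-to-basolateral and basolateral-to-apical. Quantification was by LC-MS/MS, n = 3.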

IC50 [2] [µM] | Papp at 0.5 h, 10 µM [3] [×10⁻⁶ cm/s] | SMILES | fold change (FC) [1]
– | – | O=C(O)CCCc1cccs1 | 1.16
– | – | O=C(CCC(=O)N1CCN(c2ccc(C(F)(F)F)cn2)CC1)c1cccs1 | 1.22
133 | – | O=C(CCCc1cccs1)N1CCN(c2ccccc2)CC1 | 0.96
161 | – | CN1CCN(C(=O)CCCc2cccs2)CC1 | 0.84
– | – | O=C(CCCc1cccs1)N1CCN(c2ccc(C(F)(F)F)c(Cl)n2)CC1 | 1.22
– | – | O=C(c1cccs1)N1CCN(c2ccc(C(F)(F)F)cc2)CC1 | 0.93
– | – | O=C(CCCc1cn[nH]c1)N1CCN(c2ccc(C(F)(F)F)cc2)CC1 | 1.35
– | – | O=C(CCCc1cccs1)N1CCN(c2ncc(C(F)(F)F)cc2Cl)CC1 | 1.13
– | – | O=C(CCCCCc1cccs1)N1CCN(c2ccc(C(F)(F)F)cc2)CC1 | 1.33
– | – | COC(=O)CCCc1cccs1 | 1.09
– | – | Cc1ccc(N2CCN(C(=O)CCCc3cccs3)CC2)cc1 | 1
– | – | O=C(CCC(=O)N1CCN(c2ncc(C(F)(F)F)cc2Cl)CC1)c1cccs1 | 1.26
– | – | FC(F)(F)c1ccc(N2CCN(CCCCc3cccs3)CC2)cc1 | 1.36
– | – | O=C(CCCc1cccs1)N1CCN(c2ccc(C(F)(F)F)cc2Br)CC1 | 1.02
– | – | O=C(CCCc1cccs1)N1CCC(c2ccccc2)CC1 | 1.25
– | – | O=C(CCCc1cccs1)N1CCN(c2ccc(C(F)(F)F)cn2)CC1 | 1
– | – | O=C(CCSc1cccs1)N1CCN(c2ncc(C(F)(F)F)cc2Cl)CC1 | 1.31
– | – | CCCCCCCC(=O)N1CCN(c2ccc(C(F)(F)F)cc2)CC1 | 1.38
17 | – | O=C(CCCc1cccs1)N1CCN(c2ccc([N+](=O)[O-])cc2)CC1 | 1.06
– | – | O=C(CCCc1cccs1)N1CCN(c2ccc(F)cc2)CC1 | 1.16
– | – | O=C(CCCc1cccs1)NNc1ccc(C(F)(F)F)cc1 | 1.24
– | – | Nc1ccc(N2CCN(C(=O)CCCc3cccs3)CC2)cc1 | 1.32

IC50 [2] [µM] | Papp at 0.5 h, 10 µM [3] [×10⁻⁶ cm/s] | SMILES | fold change (FC) [1]
– | – | CCCCC(=O)N1CCN(c2ccc(C(F)(F)F)cc2)CC1 | 1.28
92 | – | O=C(CCCc1cccs1)Nc1ccc(C(F)(F)F)cc1 | 1.11
6 | – | O=C(CCCCc1ccccc1)N1CCN(c2ccc(C(F)(F)F)cc2)CC1 | 1.95
– | – | O=C(CCCc1cccs1)N1CCN(c2ccccc2C(F)(F)F)CC1 | 0.85
– | – | COC(=O)CCCCCCCC(=O)N1CCN(c2ccc(C(F)(F)F)cc2)CC1 | 1.08
– | – | CC(=O)N1CCN(c2ccc(C(F)(F)F)cc2)CC1 | 1.43
– | – | O=C(Cc1cccs1)N1CCN(c2ccc(C(F)(F)F)cc2)CC1 | 1.33
60 | – | O=C(CCCCc1cccs1)N1CCN(c2ccc(C(F)(F)F)cc2)CC1 | 1.78
– | – | O=C(O)CCCCCCCC(=O)N1CCN(c2ccc(C(F)(F)F)cc2)CC1 | 1.38
– | – | O=C(CCC(=O)N1CCN(c2ccc(C(F)(F)F)cc2)CC1)c1cccs1 | 1.19
– | – | O=C(CCc1cccs1)N1CCN(c2ccc(C(F)(F)F)cc2)CC1 | 1.09
14 | – | O=C(CCSc1cccs1)N1CCN(c2ccc(C(F)(F)F)cc2)CC1 | 2.14
– | – | O=C(CCC(=O)N1CCC(c2ccc(C(F)(F)F)cc2)CC1)c1cccs1 | 1.31
46 | – | O=C(CCCc1cccs1)N1CCN(c2ccc(C(F)(F)F)cc2Cl)CC1 | 1.58
– | – | O=C(CCCc1cccs1)N1CCN(C2CCCCC2)CC1 | 1.29
15 | – | O=C(CCCc1cccs1)N1CCC(c2ccc(C(F)(F)F)cc2)CC1 | 2.14
– | – | O=C(CCCc1cccs1)N1CCN(c2cc(C(F)(F)F)cc(C(F)(F)F)c2)CC1 | 1.42
– | – | FC(F)(F)c1cnc(N2CCNCC2)c(Cl)c1 | 1.16
– | – | COCCNC(=O)CCCCCCCC(=O)N1CCN(c2ccc(C(F)(F)F)cc2)CC1 | 2.35
– | – | O=C(CCc1ccco1)N1CCN(c2ccc(C(F)(F)F)cc2)CC1 | 1.11
– | 21.8 | CC(C)NCC(O)COc1cccc2ccccc12 (centres undefined) [PROPRANOLOL] | –

SMILES | IC50 [2] [µM] | Papp at 0.5 h, 10 µM [3] [×10⁻⁶ cm/s] | fold change (FC) [1]
CN1CCN(c2ncc(C(F)(F)F)cc2Cl)CC1 | 67 | – | 0.92
